Measured values published in ChEMBL document CHEMBL1126638, “Intracellular delivery of bioactive AZT nucleotides by aryl phosphate derivatives of AZT” (J Med Chem, 1993).

Legend:
CCRF-CEM [1] = assay: cytotoxic activity in CEM/0 cell line; type: functional; conditions: Homo sapiens
In short: (§1)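 Mock-infected MT-4 or CEM cell cultures incubated with compound dilutions in the same format as the antiviral assay. CC50 is the concentration reducing viable cell number (MT-4, trypan blue, day 5) […] by 50%. Mean of two to four independent experiments.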

CCRF-CEM [2] = assay: Anti HIV-2 activity in human lymphocyte CEM/0 cell line; type: functional, cell-based
In short: (§2)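 Cells at 5 × 10^5/mL infected with HIV-1 (III_B, stocks from infected MT-4 supernatants) or HIV-2 (ROD) at 100 CCID50 per mL, then mixed with compound dilutions. Giant cell formation recorded microscopically at day 4 (CEM). Viable MT-4 cells counted by trypan blue at day 5. EC50 is the concentration giving 50% protection against viral cytopathicity. Mean of two to four independent experiments.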

[3] = EC50 of HIV-2 in CEM/TK versus EC50 of HIV-2 in CEM/0; type: functional
In short: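 Ratio of the HIV-2 EC50 in thymidine kinase-deficient CEM/TK⁻ cells to the HIV-2 EC50 in CEM/O cells. Both values come from the cytopathicity-protection assay.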

MT4 [4] = assay: cytotoxic activity in MT-4 cell line; type: functional; conditions: Homo sapiens; in short: as §1
[5] = Selective index is the ratio of cytotoxic concentration to effective concentration against MT-4 cell line; type: functional, MT4
In short: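 Selectivity index for HIV-2 in MT-4 cells is the CC50 (mock-infected cultures, trypan blue viable count at day 5) divided by the EC50 (protection of infected cultures from HIV-2 cytopathicity).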

CCRF-CEM [6] = assay: Anti HIV-1 activity in human lymphocyte CEM/0 cell line; type: functional, cell-based; in short: as §2
MT4 [7] = assay: Anti HIV-1 activity in human lymphocyte MT-4 cell line; type: functional, cell-based; in short: as §2
MT4 [8] = assay: Anti HIV-2 activity in human lymphocyte MT-4 cell line; type: functional, cell-based; in short: as §2
CCRF-CEM [9] = assay: Antiviral activity in HIV-2 infected CEM cells which are deficient in Thymidine Kinase; type: functional, cell-based; conditions: Homo sapiens; in short: as §2

| Structure (SMILES) | EC50 (CCRF-CEM [2]) [nM] | EC50 (CCRF-CEM [6]) [nM] | EC50 (CCRF-CEM [9]) [nM] | CC50 (CCRF-CEM [1]) [nM] | Ratio [3] | CC50 (MT4 [4]) [nM] | Selectivity index [5] | EC50 (MT4 [7]) [nM] | EC50 (MT4 [8]) [nM] |
| --- | --- | --- | --- | --- | --- | --- | --- | --- | --- |
| COC(=O)CNP(=O)(OCC1OC(n2cc(C)c(=O)[nH]c2=O)CC1N=[N+]=[N-])Oc1ccccc1 (stereo not drawn) | 230 | 97 | > 100000 | > 500000 | > 435 | > 500000 | >2500 | 160 | 200 |
| COC(=O)C(C)NP(=O)(OCC1OC(n2cc(C)c(=O)[nH]c2=O)CC1N=[N+]=[N-])Oc1ccc(OC)cc1 (stereo not drawn) | 65 | 57 | 9000 | 42600 | 138 | 182000 | 2638 | 71 | 69 |
| COC(=O)[C@H](C)NP(=O)(OC[C@H]1O[C@@H](n2cc(C)c(=O)[nH]c2=O)C[C@@H]1N=[N+]=[N-])Oc1ccccc1 (stereo partly drawn) | 70 | 55 | 12000 | 172000 | 171 | > 50000 | >5555 | 6 | 7 |
| Cc1cn([C@H]2C[C@H](N=[N+]=[N-])[C@@H](CO)O2)c(=O)[nH]c1=O [ZIDOVUDINE] | 4 | 3 | > 100000 | > 500000 | > 28600 | 6000 | 2000 | 2 | – |
| COC(=O)C(NP(=O)(OCC1OC(n2cc(C)c(=O)[nH]c2=O)CC1N=[N+]=[N-])Oc1ccccc1)C(C)C (stereo not drawn) | 210 | 140 | 13000 | 123000 | 62 | 205000 | 1891 | 99 | 87 |

Continued by falling EC50 (CCRF-CEM [2]), values first:

| EC50 (CCRF-CEM [2]) [nM] | EC50 (CCRF-CEM [6]) [nM] | EC50 (CCRF-CEM [9]) [nM] | Structure (SMILES) | CC50 (CCRF-CEM [1]) [nM] | Ratio [3] | CC50 (MT4 [4]) [nM] | Selectivity index [5] | EC50 (MT4 [7]) [nM] | EC50 (MT4 [8]) [nM] |
| --- | --- | --- | --- | --- | --- | --- | --- | --- | --- |
| 160 | 97 | 10000 | COC(=O)C(Cc1ccccc1)NP(=O)(OCC1OC(n2cc(C)c(=O)[nH]c2=O)CC1N=[N+]=[N-])Oc1ccccc1 (stereo not drawn) | 161000 | 62 | 208000 | 2356 | 80 | 110 |
| 65 | 48 | 3000 | COC(=O)C(C)NP(=O)(OCC1OC(n2cc(C)c(=O)[nH]c2=O)CC1N=[N+]=[N-])Oc1ccc(F)cc1 (stereo not drawn) | 128000 | 46 | 206000 | 3815 | 41 | 54 |
| 60 | 48 | 8700 | CCc1ccc(OP(=O)(NC(C)C(=O)OC)OCC2OC(n3cc(C)c(=O)[nH]c3=O)CC2N=[N+]=[N-])cc1 (stereo not drawn) | 31700 | 145 | 11000 | 153 | 68 | 70 |
| 60 | 51 | 8000 | CCCCCc1ccc(OP(=O)(NC(C)C(=O)OC)OCC2OC(n3cc(C)c(=O)[nH]c3=O)CC2N=[N+]=[N-])cc1 (stereo not drawn) | 9000 | 133 | 7000 | 99 | 103 | 74 |
| 56 | 65 | 7000 | COC(=O)C(C)NP(=O)(OCC1OC(n2cc(C)c(=O)[nH]c2=O)CC1N=[N+]=[N-])Oc1ccc(C)cc1 (stereo not drawn) | 43000 | 125 | 27000 | 509 | 51 | 53 |
| 51 | 41 | 3000 | CCCc1ccc(OP(=O)(NC(C)C(=O)OC)OCC2OC(n3cc(C)c(=O)[nH]c3=O)CC2N=[N+]=[N-])cc1 (stereo not drawn) | 32700 | 59 | 28000 | 631 | 43 | 45 |
